{"source": "ChEMBL document CHEMBL1131343", "about": "“Nonpeptide cyclic cyanoguanidines as HIV-1 protease inhibitors: synthesis, structure-activity relationships, and X-ray crystal structure studies” (J Med Chem, 1998)", "key": {"[1]": {"test_system": "Human immunodeficiency virus 1", "assay": "The antiviral potency (IC90) was assessed by measuring their effect on the accumulation of viral RNA transcripts on HIV-1 RF infected MT-2 cells", "type": "functional", "conditions": "Human immunodeficiency virus 1, MT2", "outline": "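HIV-1 RF infection of MT-2 cells; the read-out is viral RNA transcript accumulation measured 3 days after infection. IC90 is taken from this read-out.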"}, "[2]": {"target": "Human immunodeficiency virus type 1 protease (Human immunodeficiency virus 1, UniProt Q72874)", "assay": "Binding affinity for HIV-1 protease enzyme was measured by using fluorescent peptide substrate"}}, "data": [{"smiles": "N#CN=C1N(Cc2ccc3ccccc3c2)[C@H](Cc2ccccc2)[C@H](O)[C@@H](O)[C@@H](Cc2ccccc2)N1Cc1ccc2ccccc2c1", "values": [{"measurement": "IC90", "setting": "[1]", "result": "> 79000", "unit": "nM"}, {"measurement": "Ki", "setting": "[2]", "result": 22, "unit": "nM"}]}, {"smiles": "O=C1N[C@H](Cc2ccccc2)[C@H](O)[C@@H](O)[C@@H](Cc2ccccc2)N1", "values": [{"measurement": "Ki", "setting": "[2]", "result": 267, "unit": "nM"}]}, {"smiles": "CCCCN1C(=NC#N)N(CCCC)[C@H](Cc2ccccc2)[C@H](O)[C@@H](O)[C@H]1Cc1ccccc1", "values": [{"measurement": "IC90", "setting": "[1]", "result": 2600, "unit": "nM"}, {"measurement": "Ki", "setting": "[2]", "result": 2.7, "unit": "nM"}]}, {"smiles": "N#CN=C1N(Cc2ccc(O)cc2)[C@H](Cc2ccccc2)[C@H](O)[C@@H](O)[C@@H](Cc2ccccc2)N1Cc1ccc(O)cc1", "values": [{"measurement": "IC90", "setting": "[1]", "result": 250, "unit": "nM"}, {"measurement": "Ki", "setting": "[2]", "result": 2.6, "unit": "nM"}]}, {"smiles": "O=C1N(CC2CCCCC2)[C@H](Cc2ccccc2)[C@H](O)[C@@H](O)[C@@H](Cc2ccccc2)N1CC1CCCCC1", "values": [{"measurement": "IC90", "setting": "[1]", "result": 96000, "unit": "nM"}]}, {"smiles": "O=C1N(Cc2ccc(O)cc2)[C@H](Cc2ccccc2)[C@H](O)[C@@H](O)[C@@H](Cc2ccccc2)N1Cc1ccc(O)cc1", "values": [{"measurement": "IC90", "setting": "[1]", "result": 32, "unit": "nM"}]}, {"smiles": "N#CN=C1N(Cc2ccc(C#N)cc2)[C@H](Cc2ccccc2)[C@H](O)[C@@H](O)[C@@H](Cc2ccccc2)N1Cc1ccc(C#N)cc1", "values": [{"measurement": "IC90", "setting": "[1]", "result": 7700, "unit": "nM"}, {"measurement": "Ki", "setting": "[2]", "result": 128, "unit": "nM"}]}, {"smiles": "CC(C)=CCN1C(=NC#N)N(CC=C(C)C)[C@H](Cc2ccccc2)[C@H](O)[C@@H](O)[C@H]1Cc1ccccc1", "values": [{"measurement": "IC90", "setting": "[1]", "result": 4700, "unit": "nM"}, {"measurement": "Ki", "setting": "[2]", "result": 30, "unit": "nM"}]}, {"smiles": "O=C1N(Cc2ccc(OCc3ccccc3)cc2)[C@H](Cc2ccccc2)[C@H](O)[C@@H](O)[C@@H](Cc2ccccc2)N1Cc1ccc(OCc2ccccc2)cc1", "values": [{"measurement": "IC90", "setting": "[1]", "result": "> 70000", "unit": "nM"}, {"measurement": "Ki", "setting": "[2]", "result": 542, "unit": "nM"}]}, {"smiles": "Nc1cccc(CN2C(=O)N(Cc3cccc(N)c3)[C@H](Cc3ccccc3)[C@H](O)[C@@H](O)[C@H]2Cc2ccccc2)c1", "note": "[MOZENAVIR]", "values": [{"measurement": "IC90", "setting": "[1]", "result": 130, "unit": "nM"}, {"measurement": "Ki", "setting": "[2]", "result": 0.28, "unit": "nM"}]}, {"smiles": "N#CN=C1N(Cc2cccc(O)c2)[C@H](Cc2ccccc2)[C@H](O)[C@@H](O)[C@@H](Cc2ccccc2)N1Cc1cccc(O)c1", "values": [{"measurement": "IC90", "setting": "[1]", "result": 130, "unit": "nM"}, {"measurement": "Ki", "setting": "[2]", "result": 0.72, "unit": "nM"}]}, {"smiles": "N#CN=C1N(Cc2cccc([N+](=O)[O-])c2)[C@H](Cc2ccccc2)[C@H](O)[C@@H](O)[C@@H](Cc2ccccc2)N1Cc1cccc([N+](=O)[O-])c1", "values": [{"measurement": "IC90", "setting": "[1]", "result": 17700, "unit": "nM"}, {"measurement": "Ki", "setting": "[2]", "result": 89, "unit": "nM"}]}, {"smiles": "N#CN=C1N(Cc2cccc(N)c2)[C@H](Cc2ccccc2)[C@H](O)[C@@H](O)[C@@H](Cc2ccccc2)N1Cc1cccc(N)c1", "values": [{"measurement": "IC90", "setting": "[1]", "result": 500, "unit": "nM"}, {"measurement": "Ki", "setting": "[2]", "result": 7.4, "unit": "nM"}]}, {"smiles": "CC(C)CCN1C(=O)N(CCC(C)C)[C@H](Cc2ccccc2)[C@H](O)[C@@H](O)[C@H]1Cc1ccccc1", "values": [{"measurement": "IC90", "setting": "[1]", "result": 4300, "unit": "nM"}]}, {"smiles": "NC(=O)NC1=N[C@H](Cc2ccccc2)[C@H](O)[C@@H](O)[C@@H](Cc2ccccc2)N1", "values": [{"measurement": "IC90", "setting": "[1]", "result": "> 142000", "unit": "nM"}, {"measurement": "Ki", "setting": "[2]", "result": "> 12500", "unit": "nM"}]}, {"smiles": "O=C1N(Cc2ccc3ccccc3c2)[C@H](Cc2ccccc2)[C@H](O)[C@@H](O)[C@@H](Cc2ccccc2)N1Cc1ccc2ccccc2c1", "values": [{"measurement": "IC90", "setting": "[1]", "result": 3900, "unit": "nM"}, {"measurement": "Ki", "setting": "[2]", "result": 0.31, "unit": "nM"}]}, {"smiles": "Nc1ccc(CN2C(=O)N(Cc3ccc(N)cc3)[C@H](Cc3ccccc3)[C@H](O)[C@@H](O)[C@H]2Cc2ccccc2)cc1", "values": [{"measurement": "IC90", "setting": "[1]", "result": 110, "unit": "nM"}, {"measurement": "Ki", "setting": "[2]", "result": 1.1, "unit": "nM"}]}, {"smiles": "N#CN=C1N(Cc2ccc(CO)cc2)[C@H](Cc2ccccc2)[C@H](O)[C@@H](O)[C@@H](Cc2ccccc2)N1Cc1ccc(CO)cc1", "values": [{"measurement": "IC90", "setting": "[1]", "result": 3200, "unit": "nM"}, {"measurement": "Ki", "setting": "[2]", "result": 11, "unit": "nM"}]}, {"smiles": "N#Cc1ccc(CN2C(=O)N(Cc3ccc(C#N)cc3)[C@H](Cc3ccccc3)[C@H](O)[C@@H](O)[C@H]2Cc2ccccc2)cc1", "values": [{"measurement": "IC90", "setting": "[1]", "result": 5800, "unit": "nM"}, {"measurement": "Ki", "setting": "[2]", "result": 52, "unit": "nM"}]}, {"smiles": "N#CN=C1N(Cc2cccc(C#N)c2)[C@H](Cc2ccccc2)[C@H](O)[C@@H](O)[C@@H](Cc2ccccc2)N1Cc1cccc(C#N)c1", "values": [{"measurement": "IC90", "setting": "[1]", "result": 3100, "unit": "nM"}, {"measurement": "Ki", "setting": "[2]", "result": 27, "unit": "nM"}]}, {"smiles": "N#CN=C1N(Cc2ccc([N+](=O)[O-])cc2)[C@H](Cc2ccccc2)[C@H](O)[C@@H](O)[C@@H](Cc2ccccc2)N1Cc1ccc([N+](=O)[O-])cc1", "values": [{"measurement": "IC90", "setting": "[1]", "result": 19300, "unit": "nM"}, {"measurement": "Ki", "setting": "[2]", "result": 67, "unit": "nM"}]}, {"smiles": "N#CN=C1N(CC2CCCC2)[C@H](Cc2ccccc2)[C@H](O)[C@@H](O)[C@@H](Cc2ccccc2)N1CC1CCCC1", "values": [{"measurement": "IC90", "setting": "[1]", "result": 350, "unit": "nM"}, {"measurement": "Ki", "setting": "[2]", "result": 1.5, "unit": "nM"}]}, {"smiles": "CC(C)=CCN1C(=O)N(CC=C(C)C)[C@H](Cc2ccccc2)[C@H](O)[C@@H](O)[C@H]1Cc1ccccc1", "values": [{"measurement": "IC90", "setting": "[1]", "result": 860, "unit": "nM"}, {"measurement": "Ki", "setting": "[2]", "result": 1.6, "unit": "nM"}]}, {"smiles": "O=C1N(Cc2cccc(OCc3ccccc3)c2)[C@H](Cc2ccccc2)[C@H](O)[C@@H](O)[C@@H](Cc2ccccc2)N1Cc1cccc(OCc2ccccc2)c1", "values": [{"measurement": "IC90", "setting": "[1]", "result": "> 70000", "unit": "nM"}, {"measurement": "Ki", "setting": "[2]", "result": 340, "unit": "nM"}]}, {"smiles": "O=C1N(Cc2ccc([N+](=O)[O-])cc2)[C@H](Cc2ccccc2)[C@H](O)[C@@H](O)[C@@H](Cc2ccccc2)N1Cc1ccc([N+](=O)[O-])cc1", "values": [{"measurement": "IC90", "setting": "[1]", "result": 8400, "unit": "nM"}, {"measurement": "Ki", "setting": "[2]", "result": 32, "unit": "nM"}]}, {"smiles": "N#CN=C1N(CC2CC2)[C@H](Cc2ccccc2)[C@H](O)[C@@H](O)[C@@H](Cc2ccccc2)N1CC1CC1", "values": [{"measurement": "IC90", "setting": "[1]", "result": 5000, "unit": "nM"}, {"measurement": "Ki", "setting": "[2]", "result": 22, "unit": "nM"}]}, {"smiles": "C=CCN1C(=NC#N)N(CC=C)[C@H](Cc2ccccc2)[C@H](O)[C@@H](O)[C@H]1Cc1ccccc1", "values": [{"measurement": "IC90", "setting": "[1]", "result": 51000, "unit": "nM"}, {"measurement": "Ki", "setting": "[2]", "result": 37, "unit": "nM"}]}, {"smiles": "N#Cc1cccc(CN2C(=O)N(Cc3cccc(C#N)c3)[C@H](Cc3ccccc3)[C@H](O)[C@@H](O)[C@H]2Cc2ccccc2)c1", "values": [{"measurement": "IC90", "setting": "[1]", "result": 2200, "unit": "nM"}]}, {"smiles": "N#CN=C1N(Cc2ccccc2)[C@H](Cc2ccccc2)[C@H](O)[C@@H](O)[C@@H](Cc2ccccc2)N1Cc1ccccc1", "values": [{"measurement": "IC90", "setting": "[1]", "result": 3800, "unit": "nM"}, {"measurement": "Ki", "setting": "[2]", "result": 20, "unit": "nM"}]}, {"smiles": "O=C1N(Cc2ccc(CO)cc2)[C@H](Cc2ccccc2)[C@H](O)[C@@H](O)[C@@H](Cc2ccccc2)N1Cc1ccc(CO)cc1", "note": "[DMP-323]", "values": [{"measurement": "IC90", "setting": "[1]", "result": 57, "unit": "nM"}]}, {"smiles": "N#CN=C1N(CC2CCC2)[C@H](Cc2ccccc2)[C@H](O)[C@@H](O)[C@@H](Cc2ccccc2)N1CC1CCC1", "values": [{"measurement": "IC90", "setting": "[1]", "result": 840, "unit": "nM"}, {"measurement": "Ki", "setting": "[2]", "result": 2, "unit": "nM"}]}, {"smiles": "CCCN1C(=NC#N)N(CCC)[C@H](Cc2ccccc2)[C@H](O)[C@@H](O)[C@H]1Cc1ccccc1", "values": [{"measurement": "IC90", "setting": "[1]", "result": 7400, "unit": "nM"}, {"measurement": "Ki", "setting": "[2]", "result": 14, "unit": "nM"}]}, {"smiles": "CC(C)CCN1C(=NC#N)N(CCC(C)C)[C@H](Cc2ccccc2)[C@H](O)[C@@H](O)[C@H]1Cc1ccccc1", "values": [{"measurement": "IC90", "setting": "[1]", "result": 1100, "unit": "nM"}, {"measurement": "Ki", "setting": "[2]", "result": 3.8, "unit": "nM"}]}, {"smiles": "N#CN=C1N(Cc2cccc(OCc3ccccc3)c2)[C@H](Cc2ccccc2)[C@H](O)[C@@H](O)[C@@H](Cc2ccccc2)N1Cc1cccc(OCc2ccccc2)c1", "values": [{"measurement": "IC90", "setting": "[1]", "result": "> 67300", "unit": "nM"}, {"measurement": "Ki", "setting": "[2]", "result": 1370, "unit": "nM"}]}, {"smiles": "N#CN=C1N(Cc2ccc(N)cc2)[C@H](Cc2ccccc2)[C@H](O)[C@@H](O)[C@@H](Cc2ccccc2)N1Cc1ccc(N)cc1", "values": [{"measurement": "IC90", "setting": "[1]", "result": 2300, "unit": "nM"}, {"measurement": "Ki", "setting": "[2]", "result": 25, "unit": "nM"}]}, {"smiles": "N#CN=C1N(CC2CCCCC2)[C@H](Cc2ccccc2)[C@H](O)[C@@H](O)[C@@H](Cc2ccccc2)N1CC1CCCCC1", "values": [{"measurement": "IC90", "setting": "[1]", "result": 1100, "unit": "nM"}, {"measurement": "Ki", "setting": "[2]", "result": 5.7, "unit": "nM"}]}, {"smiles": "N#CN=C1N(Cc2ccc(OCc3ccccc3)cc2)[C@H](Cc2ccccc2)[C@H](O)[C@@H](O)[C@@H](Cc2ccccc2)N1Cc1ccc(OCc2ccccc2)cc1", "values": [{"measurement": "IC90", "setting": "[1]", "result": 67300, "unit": "nM"}, {"measurement": "Ki", "setting": "[2]", "result": 900, "unit": "nM"}]}, {"smiles": "N#CN=C1N(Cc2cccc(CO)c2)[C@H](Cc2ccccc2)[C@H](O)[C@@H](O)[C@@H](Cc2ccccc2)N1Cc1cccc(CO)c1", "values": [{"measurement": "IC90", "setting": "[1]", "result": 590, "unit": "nM"}, {"measurement": "Ki", "setting": "[2]", "result": 1.7, "unit": "nM"}]}]}
